According to ChEMBL document CHEMBL1136410, “Design, synthesis, and biological evaluation of angiogenesis inhibitors: aromatic enone and dienone analogues of curcumin” (2003):

Key:
[1] = In vitro percent inhibition of […] murine endothelial cell proliferation garnered from C57BL/6 mice infected with ectotropic virus at 3 ug/mL; type: functional; conditions: Mus musculus
In short: (§1)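 SVR cells (C57BL/6 murine endothelial cells immortalized with SV40 large T and activated H-ras) plated at 10,000/well on gelatinized wells. Grown 24 h at 37 °C, 10% CO2, in 5% DMEM. Medium then replaced with fresh 5% DMEM containing 3 or 6 µg/mL compound (from 1 mg/mL DMSO stocks) for 72 h. Surviving trypsinized cells Coulter-counted; percent inhibition versus DMSO control.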

[2] = In vitro percent inhibition of […] murine endothelial cell proliferation garnered from C57BL/6 mice infected with ectotropic virus at 6 ug/mL; type: functional; conditions: Mus musculus; in short: as §1

Structure (SMILES) | inhibition at 3 µg/mL [1] | inhibition at 6 µg/mL [2]
Cc1ccc(C(=O)/C=C/c2c(Cl)cccc2Cl)cc1 | 98.2% | 98.1%
O=C(/C=C/c1c(Cl)cccc1Cl)c1ccccc1 | 92.9% | 97.5%
O=C(/C=C/c1ccccc1)c1ccc2ccccc2c1 | 92.2% | 94.7%
O=C(/C=C/c1ccccc1)/C=C/c1ccccc1 | 96.6% | 97.7%
O=C1/C(=C/c2ccccn2)CCC/C1=C\c1ccccn1 | 92.9% | 96.7%
O=C(/C=C/c1c(Cl)cccc1Cl)/C=C/c1c(Cl)cccc1Cl | 87.1% | 90.4%
O=C1/C(=C/c2ccccc2)CCC/C1=C\c1ccccc1 [2,6-DIBENZYLIDENECYCLOHEXANONE] | 94.4% | 97.7%
O=C(/C=C/c1ccccc1)c1ccccc1 [CHALCONE] | 92.8% | 94.4%
COc1cc(/C=C2\CCC/C(=C\c3ccc(O)c(OC)c3)C2=O)ccc1O [CYCLOVALONE] | 90.1% | 96%
O=C(/C=C/c1ccccn1)c1ccccc1 [WR-190433] | 89.1% | 96.9%
